Source: PubChem (Johns Hopkins Ion Channel Center)
TRPC4 PAM = allosterically enhances the mouse TRPC4 cation channel. Q9QUQ5. HEK293 TRPC4beta/mu-opioid, DAMGO EC20, Fluo-4 Ca2+ flux; active compounds read high. B-score at 10 µM. 0.42% of 310,000 active. AID 2227;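 active means B-score of calcium response area above 5 SD of library B-scores, with initial fluorescence ratio within 5 SD of library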
TRPC4 agonist = TRPC4 (mouse) channel activation | HEK293 TRPC4beta/mu-opioid, Fluo4 calcium fluorescence; active compounds read high | B-score at 10 µM | 0.49% of 310,000 active;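 active means B-score above 5 SD of library B-scores, and initial fluorescence ratio not above library mean plus 5 SD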;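 further: positive B-score marks a calcium rise read as TRPC4 activation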
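system = HEK293 cells stably co-expressing mouse TRPC4beta and mu-opioid receptor | schedule = Fluo4 dye loading 45 min at room temperature, 110 s recording | measure = B-scored integrated calcium fluorescence ratio | signal = Fluo4 calcium-sensitive dye fluorescence, kinetic, 1 Hz baseline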
TRPC6 activator = activators of mouse TRPC6 channel | HEK293-TRPC6 membrane potential dye fluorescence; active compounds read high | AID 2550 | B-score at 10 µM | Q61143 | 0.13% of 310,000 active;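 active means B-score of the integrated fluorescence ratio above library mean plus 3 SD, and starting fluorescence ratio within library mean plus 5 SD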;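 further: higher score means more depolarization so channel activation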
TRPC6 inh = inhibitors of mouse TRPC6 channel | Q61143 | B-score at 10 µM | 1.1% of 310,000 active | HEK293-TRPC6, membrane potential dye, ACh-evoked depolarization; active compounds read low | AID 2553;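 active means B-score under library mean minus 3 SD, initial fluorescence not abnormally high, positive integrated signal ratio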;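 further: B-score derived from integrated fluorescence ratio over the kinetic read; more negative B-score means stronger inhibition of depolarization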
TRPC4 inh = inhibitors of mouse TRPC4 channel | Q9QUQ5 | HEK293 TRPC4beta/mu-opioid, DAMGO-evoked Fluo4 calcium flux; active compounds read low | B-score at 10 µM | 0.39% of 300,000 active | AID 2247;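 active means B-score over 3 SD under the library average, no early fluorescence shift, positive overall ratio signal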
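Signal: kinetic Fluo4 fluorescence imaging of calcium influx. Material: stable TRPC4beta/mu-opioid receptor HEK293 cells. Probe or stimulus: DAMGO in two steps, submaximal then maximal.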
TRPC4 sel inh 2 = mouse TRPC4 off-target activity of TRPC6 inhibitors, second screen; shares compounds with TRPC6 inh; HEK293 TRPC4/MOR, membrane potential dye fluorescence; channel activated by saturating DAMGO dose; inhibition, % at 10 µM; 42% of 920 active;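 active means compounds whose fluorescence signal differed from control wells by over 3 SD, either direction, in both duplicate plates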
TRPC4 spec = tests whether TRPC6 inhibitors also affect mouse TRPC4; shares compounds with TRPC6 inh; HEK293 TRPC4/mu-opioid, membrane potential fluorescence; activity change, negative = inhibition, % at 10 µM; 61% of 920 active; AID 2777;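 active means rise or fall in signal beyond 3 SD of buffer-only wells in both replicate plates, either sign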;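 further: integrated kinetic ratio of fluorescence range over baseline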
HEK293 MPD ctr 2-1 = second counter-screen for TRPC6 inhibitors: parental HEK293 cells. shares compounds with TRPC6 inh. parental HEK293 membrane potential dye fluorescence; maximal acetylcholine challenge after compound addition. signal change vs control, % at 10 µM. 31% of 920 active;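 active means membrane potential signal moving either way by over 3 SD of the maximum-effect control, in both duplicate plates, meaning non-specific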
HEK293 MPD ctr-1 = checks TRPC6 inhibitor effects in parental HEK293 cells | shares compounds with TRPC6 inh | parental HEK293 membrane potential dye fluorescence | membrane potential signal change, % at 10 µM | 60% of 920 active | AID 2780;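 active means membrane potential signal shifting up or down by more than 3 SD of buffer-only wells, on both duplicate plates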
HEK293 MPD ctr-2 = parental HEK293 nonspecific activity of TRPC6 modulators; 51% of 2,400 active; membrane potential signal change, % at 10 µM; AID 488924; membrane potential dye fluorescence; shares compounds with TRPC6 inh;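 active means membrane potential signal moves up or down beyond 5 SD from buffer-only wells, on both duplicate plates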
HEK293 MPD ctr 2-2 = second counter-screen for TRPC6 modulators: effect in parental HEK293 cells | shares compounds with TRPC6 inh | 14% of 2,400 active | inhibition, % at 10 µM | membrane potential dye fluorescence; after compound, maximal acetylcholine stimulation;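 active means membrane potential signal drops by more than 5 SD from the mean control signal, in both duplicate plates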
TRPC4/MOR mod = selectivity of TRPC6 modulators against mouse TRPC4 | 69% of 2,400 active | shares compounds with TRPC6 inh | percent change from control (negative = decrease, positive = increase), % at 10 µM | HEK293 TRPC4/mu-opioid, membrane potential fluorescence;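 active means membrane potential signal moved up or down beyond 5 SD of buffer control wells, in both duplicate plates, actives on both sides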
TRPC4/MOR inh 2 = second selectivity test of TRPC6 modulators against mouse TRPC4. AID 488928. shares compounds with TRPC6 inh. 55% of 2,400 active. inhibition, % at 10 µM. HEK293 TRPC4/mu-opioid, membrane potential dye fluorescence; stimulated with maximal-effect DAMGO;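 active means drop in membrane potential signal beyond 5 SD of the control wells in both duplicate plates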;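 further: TRPC4 counter screen for TRPC6 hits run under conditions tuned for TRPC6 not TRPC4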
TRPC6 block conf = confirmation of mouse TRPC6 inhibitors; shares compounds with TRPC6 inh; inhibition, % at 10 µM; 43% of 3,300 active; HEK293-TRPC6, membrane potential dye, ACh-evoked depolarization;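 active means fluorescence ratio falls more than 5 SD below the full-stimulation control mean, in both duplicate runs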;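 further: integrated fluorescence ratio of peak minus minimum over baseline after agonist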
TRPC6 act conf = confirmation of mouse TRPC6 activators. 11% of 2,800 active. HEK293-TRPC6 membrane potential dye fluorescence, FDSS. shares compounds with TRPC6 inh. activation, % at 10 µM;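 active means ratio signal rise beyond 5 SD above unstimulated control wells' mean, seen in both duplicate runs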
Of the large screens only hits and unclear results are named; the others gave an inactive call (follow-up assays come after a bar, where shown). Sampled rows, rich in hits. Any-hit rate of the full collection: about 2.3%.

O=C(Nc1ccccc1Oc1cccnc1)C1CCCN(Cc2ccccc2O)C1 (centres undefined)	none
COC(=O)c1cn(Cc2cc(OC)ccc2OC)cc(F)c1=O	TRPC6 inh -5.3 | HEK293 MPD ctr-2 inactive | HEK293 MPD ctr 2-2 inactive | TRPC4/MOR mod inactive | TRPC4/MOR inh 2 inactive | TRPC6 block conf inactive | TRPC6 act conf inactive
O=C(C[n+]1cc(-c2ccc(Cl)cc2)n2c1CCC2)N1c2ccccc2Sc2ccccc21	TRPC6 inh -6.2 | HEK293 MPD ctr-2 inactive | HEK293 MPD ctr 2-2 58% | TRPC4/MOR mod -10% | TRPC4/MOR inh 2 inactive | TRPC6 block conf 73% | TRPC6 act conf inactive
COc1ccc(N2CCN(C(=O)C(=O)c3c(C)[nH]c4ccccc34)CC2)cc1	none
COc1ccccc1C(CNC(=O)CSc1ccc2ccccc2c1)N(C)C (centres undefined)	none
O=C(/C(N=Nc1cccc([N+](=O)[O-])c1)=C(/O)c1ccc(Br)cc1)C(F)(F)F	TRPC6 inh -8.2 | TRPC4 sel inh 2 75% | TRPC4 spec 8.5% | HEK293 MPD ctr 2-1 inactive | HEK293 MPD ctr-1 5.2% | TRPC6 block conf 81% | TRPC6 act conf inactive
COc1ccc(S(=O)(=O)N2CCCCCC2)cc1NC(=O)Cc1ccccc1	TRPC6 inh -8.9 | HEK293 MPD ctr-2 inactive | HEK293 MPD ctr 2-2 inactive | TRPC4/MOR mod inactive | TRPC4/MOR inh 2 inactive | TRPC6 block conf inactive | TRPC6 act conf inactive
Cc1cc(C)nc(NS(=O)(=O)c2ccc(NC(=O)CSc3nc(-c4ccccc4)c(C#N)c(=O)[nH]3)cc2)n1	TRPC6 activator 13 | HEK293 MPD ctr-2 inactive | HEK293 MPD ctr 2-2 inactive | TRPC4/MOR mod 10% | TRPC4/MOR inh 2 inactive | TRPC6 block conf inactive | TRPC6 act conf 81%
CCC(C)NC(=O)CCC(=O)Nc1ccc2nc(N3CCOCC3)cc(C)c2c1 (centres undefined)	TRPC6 inh -5.54 | HEK293 MPD ctr-2 -260.0% | HEK293 MPD ctr 2-2 inactive | TRPC4/MOR mod -43.5% | TRPC4/MOR inh 2 38.0% | TRPC6 block conf 40.0% | TRPC6 act conf inactive
Cc1c(C(=O)Nc2c(C)n(C)n(-c3ccccc3)c2=O)oc2ccc(Cl)cc12	none
O=C(CN1CCCC1)N1c2ccccc2Sc2ccc(Cl)cc21	TRPC6 inh -5.5 | HEK293 MPD ctr-2 96% | HEK293 MPD ctr 2-2 inactive | TRPC4/MOR mod 14% | TRPC4/MOR inh 2 47% | TRPC6 block conf 60%
CC(=O)Nc1ccc(CN2CCc3c([nH]c4ccccc34)C2c2ccccn2)cc1 (centres undefined)	TRPC4 agonist 54, TRPC6 inh -7.32 | HEK293 MPD ctr-2 inactive | HEK293 MPD ctr 2-2 inactive | TRPC4/MOR mod 65.5% | TRPC4/MOR inh 2 70.5% | TRPC6 block conf inactive | TRPC6 act conf inactive
O=C(Nc1ccccc1)C1CCOC1=O (centres undefined)	none
COc1ccc(-c2csc(NCc3ccco3)n2)cc1C	none
COc1ccc(NC(=O)CSc2nc(=O)n(CCN(C)C)c3c2CCCC3)cc1OC	none
COc1cc2nc(N(CCCN(C)C)C(=O)c3ccc(S(=O)(=O)N4CCc5ccccc54)cc3)sc2cc1OC	none
CNCCCOc1cccc(OC(C)C)c1	none
COc1cccc(CNC(=O)CCC2CCCN(c3cc(C)nc(N4CCCC4)n3)C2)c1 (centres undefined)	TRPC6 inh -6.1 | HEK293 MPD ctr-2 inactive | HEK293 MPD ctr 2-2 inactive | TRPC4/MOR mod -9.0% | TRPC4/MOR inh 2 43% | TRPC6 block conf 48% | TRPC6 act conf inactive
COC(CNC(=O)c1ccc2c(c1)ncn2-c1ccc(F)cc1F)OC	TRPC6 inh -5 | HEK293 MPD ctr-2 inactive | HEK293 MPD ctr 2-2 inactive | TRPC4/MOR mod 40% | TRPC4/MOR inh 2 72% | TRPC6 block conf inactive
C=CCc1c(C)c(C#N)c2nc3ccccc3n2c1NCCN(C)C	TRPC6 inh -5.4 | HEK293 MPD ctr-2 -116% | HEK293 MPD ctr 2-2 inactive | TRPC4/MOR mod -24% | TRPC4/MOR inh 2 52% | TRPC6 block conf 54% | TRPC6 act conf inactive
Cc1ccc2nc(Cl)c(/C=N/Nc3nc(C)cc(C)n3)c(=O)n2c1	TRPC6 inh -8 | HEK293 MPD ctr-2 inactive | HEK293 MPD ctr 2-2 inactive | TRPC4/MOR mod -24% | TRPC4/MOR inh 2 inactive | TRPC6 block conf inactive | TRPC6 act conf inactive
Cc1cc(N2CCOCC2)nc2ccc(NC(=O)CCC(=O)N3CCN(c4ccc(F)cc4)CC3)cc12	none
COC(=O)c1ccc(N2CCN(C)CC2)c(NC(=O)c2sc3ccccc3c2Cl)c1	TRPC4 agonist 71, TRPC6 inh -6.7 | HEK293 MPD ctr-2 -196% | HEK293 MPD ctr 2-2 inactive | TRPC4/MOR mod -46% | TRPC4/MOR inh 2 74% | TRPC6 block conf inactive | TRPC6 act conf inactive
CCc1ccc(NC(=O)[C@@H](NC(=O)[C@@H]2Cc3ccccc3CN2)C(C)CC)cc1 (some centres undefined)	none
